Measurements from ChEMBL document CHEMBL2311478, “Macrolactonolides: a novel class of anti-inflammatory compounds” (Bioorg Med Chem, 2013).
pEC50: −log10 of the molar value. ≈ marks a conversion by molar mass, not a printed value. Calls of active or inactive are those of the source. No cut-off for these calls is given here.

Tests used:
Escherichia coli = assay: Antibacterial activity against Escherichia coli ATCC 25922 by broth microdilution method; format: functional
Method in brief: (§1)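 CLSI broth microdilution with double dilutions in 96-well plates. For streptococci, 5% horse serum replaced lysed blood in the medium. Inocula were grown on Columbia agar with 5% sheep blood for streptococci, Mueller–Hinton chocolate agar for H. influenzae, and Mueller–Hinton agar for staphylococci. Read-out is MIC in mg/L.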

Enterococcus faecalis = assay: Antibacterial activity against Enterococcus faecalis ATCC 29213 by broth microdilution method; format: functional; method in brief: as §1
Moraxella catarrhalis = assay: Antibacterial activity against Moraxella catarrhalis ATCC 23246 by broth microdilution method; format: functional; method in brief: as §1
Streptococcus pyogenes = assay: Antibacterial activity against inducible-resistant to macrolide, licosamide and streptogramin Streptococcus pyogenes Finland 11 by broth microdilution method; format: functional
Method in brief: (§2)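 MICs by CLSI broth microdilution with double dilutions, except that Streptococcus medium used 5% horse serum in place of lysed blood. Bacteria were pre-grown on Columbia agar with 5% sheep blood (streptococci) or Mueller–Hinton agar (staphylococci).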

Streptococcus pneumoniae = assay: Antibacterial activity against efflux mediated macrolide-resistant Streptococcus pneumoniae Ci137 by broth microdilution method; format: functional; method in brief: as §2
Staphylococcus aureus [1] = assay: Antibacterial activity against efflux mediated macrolide-resistant Staphylococcus aureus PK1 by broth microdilution method; format: functional; method in brief: as §2
Staphylococcus aureus [2] = assay: Antibacterial activity against constitutive-resistant to macrolide, licosamide and streptogramin Staphylococcus aureus PK2 by broth microdilution method; format: functional; method in brief: as §2
Staphylococcus aureus [3] = assay: Antibacterial activity against inducible-resistant to macrolide, licosamide and streptogramin Staphylococcus aureus 90265/97 by broth microdilution method; format: functional; method in brief: as §2
Rattus norvegicus [4] = assay: Antiinflammatory activity against ovalbumin-induced airway allergic Brown-Norway rat model assessed as decrease of eosinophil peroxidase activity in bronchoalveolar lavage fluid at 11 mg/kg administered intranasally as dry powder measured on day 29 after ovalbumin challenge; format: functional, Lung; design: scale not given: the % may be the effect or the level left
Rattus norvegicus [5] = assay: Antiinflammatory activity against ovalbumin-induced airway allergic Brown-Norway rat model assessed as decrease of macrophages in bronchoalveolar lavage fluid at 32 mg/kg administered intranasally as dry powder measured on day 29 after ovalbumin challenge; format: functional, organism-based; design: dose 32 mg/kg; settings: Lung
Method in brief: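 Brown-Norway rats sensitised by OVA injection on day 1, boosted on days 14 and 20. Treatment with 32 mg/kg or air control on day 27, followed 1 h later by 60 min OVA inhalation challenge. BAL cells differentiated about 48 h post-challenge (day 29). Comparison was against a sensitised, challenged, untreated group. Mean + SD, n = 10, Dunnett test.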

Rattus norvegicus [6] = assay: Antiinflammatory activity against ovalbumin-induced airway allergic Brown-Norway rat model assessed as decrease of eosinophils in bronchoalveolar lavage fluid at 32 mg/kg administered intranasally as dry powder measured on day 29 after ovalbumin challenge (reference value: 53.1%); format: functional, Lung; design: scale not given: the % may be the effect or the level left
[7] = Cmax in Balb/c mouse plasma at 2 mg/kg, administered intranasally; format: ADME, organism-based; design: route nasal, dose 2 mg/kg; settings: inhaled or intranasal
Method in brief: (§3)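 Male Balb/c mice (21–25 g) dosed intranasally with freshly prepared formulation in 1% DMSO plus 0.125% CMC. Terminal bleeding and lung collection from 5 min to 72 h. K2EDTA blood taken as blood aliquots or spun for plasma. Lung homogenised 1:5 in water. Samples were protein-precipitated with acetonitrile/methanol (2:1) plus roxithromycin internal standard and quantified by LC–MS/MS. LLOQ 0.5 ng/mL (blood/plasma) and 2.5 ng/mL (lung).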

PBMC [8] = assay: Antiinflammatory activity in human PBMC assessed as inhibition of PHA-induced IL-10 production after 48 hrs; format: functional, cell-based
Method in brief: (§4)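 Thawed cryopreserved human PBMCs were preincubated 1 h at 37 °C, 5% CO2, then exposed to test compound for 1 h before LPS, anti-CD3 or PHA stimulation. Supernatants were collected at 6, 24 or 48 h according to each cytokine's peak, and cytokines quantified by Luminex multiplex bead assay. 10-point titration starting at 20 µM, in duplicate, with constant DMSO. Parallel Alamar Blue cytotoxicity check under 48 h PHA.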

PBMC [9] = assay: Antiinflammatory activity in human PBMC assessed as inhibition of PHA-induced IL-4 production after 24 hrs; format: functional, cell-based; method in brief: as §4
PBMC [10] = assay: Antiinflammatory activity in human PBMC assessed as inhibition of PHA-induced MIP1alpha production after 6 hrs; format: functional, cell-based; method in brief: as §4
PBMC [11] = assay: Antiinflammatory activity in human PBMC assessed as inhibition of PHA-induced IL-8 production after 6 hrs; format: functional, cell-based; method in brief: as §4
PBMC [12] = assay: Antiinflammatory activity in human PBMC assessed as inhibition of PHA-induced IL-6 production after 6 hrs; format: functional, cell-based; method in brief: as §4
PBMC [13] = assay: Antiinflammatory activity in human PBMC assessed as inhibition of PHA-induced IL-1beta production after 6 hrs; format: functional, cell-based; method in brief: as §4
PBMC [14] = assay: Antiinflammatory activity in human PBMC assessed as inhibition of anti-CD3-induced IL-12p70 production after 48 hrs; format: functional, cell-based; method in brief: as §4
PBMC [15] = assay: Antiinflammatory activity in human PBMC assessed as inhibition of anti-CD3-induced IL-1beta production after 48 hrs; format: functional, cell-based; method in brief: as §4
PBMC [16] = assay: Antiinflammatory activity in human PBMC assessed as inhibition of anti-CD3-induced TNFalpha production after 48 hrs; format: functional, cell-based; method in brief: as §4
PBMC [17] = assay: Antiinflammatory activity in human PBMC assessed as inhibition of LPS-induced MIP1alpha production after 6 hrs; format: functional, cell-based; method in brief: as §4
PBMC [18] = assay: Antiinflammatory activity in human PBMC assessed as inhibition of LPS-induced IL-8 production after 6 hrs; format: functional, cell-based; method in brief: as §4
PBMC [19] = assay: Antiinflammatory activity in human PBMC assessed as inhibition of LPS-induced IL-6 production after 6 hrs; format: functional, cell-based; method in brief: as §4
[20] = Cmax in Balb/c mouse lung at 2 mg/kg, administered intranasally; format: ADME, organism-based; design: dose 2 mg/kg, route nasal; settings: inhaled or intranasal; method in brief: as §3
[21] = Tmax in Balb/c mouse lung at 2 mg/kg, administered intranasally; format: ADME, organism-based; design: dose 2 mg/kg; settings: inhaled or intranasal; method in brief: as §3
[22] = Drug uptake in mouse J774A1 cells assessed as compound retention at 10 uM after 3 hrs by LC-MS/MS method; format: ADME, cell-based; settings: j774.a1, 3 h
Method in brief: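 J774A.1 cells were loaded with 10 µM compound for 3 h in DMEM/25 mM Hepes, then incubated 3 h in fresh medium. Cells were washed, lysed in 0.5% Triton X-100 and analysed by LC–MS/MS. Retention is the percentage of the initially accumulated amount remaining. Triplicates, mean ± SD from one representative experiment.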

[23] = Cmax in Balb/c mouse blood at 2 mg/kg, administered intranasally; format: ADME, organism-based; design: dose 2 mg/kg, route nasal; settings: whole blood, inhaled or intranasal; method in brief: as §3
[24] = AUC (0 to infinity) in Balb/c mouse blood at 2 mg/kg, administered intranasally; format: ADME, organism-based; design: time infinity, dose 2 mg/kg, route nasal; settings: whole blood, inhaled or intranasal; method in brief: as §3
[25] = Half life in Balb/c mouse blood at 2 mg/kg, administered intranasally; format: ADME, organism-based; design: dose 2 mg/kg; settings: whole blood, inhaled or intranasal; method in brief: as §3

With CC[C@H]1OC(=O)[C@H](C)[C@@H](O[C@H]2C[C@@](C)(OC)[C@@H](O)[C@H](C)O2)[C@H](C)[C@@H](O[C@@H]2O[C@H](C)C[C@H](N(C)C)[C@H]2O)[C@](C)(O)C[C@@H](C)CN(CCCNC(=O)[C@H]2[C@H](C)C[C@H]3[C@@H]4CCC5=CC(=O)C=C[C@]5(C)[C@@]4(F)[C@@H](O)C[C@@]32C)[C@H](C)[C@@H](O)[C@]1(C)O the MIC (Escherichia coli) was over 64 µg/mL, the MIC (Enterococcus faecalis) was 64 µg/mL (≈ 56.3 µM) and the MIC (Moraxella catarrhalis) was 8 µg/mL (≈ 7.04 µM). For the same molecule, the MIC (Streptococcus pyogenes) was 32 µg/mL (≈ 28.2 µM), the MIC (Streptococcus pneumoniae) was 32 µg/mL (≈ 28.2 µM) and the MIC (Staphylococcus aureus [1]) was over 64 µg/mL. For the same molecule, the MIC (Staphylococcus aureus [2]) was over 64 µg/mL, the MIC (Staphylococcus aureus [3]) was over 64 µg/mL and the Activity (Rattus norvegicus [4]) was 12%. The Activity (Rattus norvegicus [5]) was “Active”, the Activity (Rattus norvegicus [6]) was 43.6% and the Cmax [7] was 223 ng/mL. For the same molecule, the pEC50 (PBMC [8]) was 5.29, the pEC50 (PBMC [9]) was 6.68 and the pEC50 (PBMC [10]) was 5.58. It also gave a pEC50 (PBMC [11]) of 5.52, a pEC50 (PBMC [12]) of 5.39 and a pEC50 (PBMC [13]) of 4.86. It also gave a pEC50 (PBMC [14]) of 7.77, a pEC50 (PBMC [15]) of 7.52 and a pEC50 (PBMC [16]) of 7.43. It also gave a pEC50 (PBMC [17]) of 5.10, a pEC50 (PBMC [18]) of 5.05 and a pEC50 (PBMC [19]) of under 4.70. The Cmax [20] was 2410 ng/mL, the Tmax [21] was 4.8 min and the Drug uptake [22] was “Active”. It also gave a Cmax [23] of 169 ng/mL, an AUC(0-inf) [24] of 181 ng·h/mL and a half-life [25] of 54 min.
